Assay outcomes from PubChem.
Diaphorase act = diaphorase activation or chemical reduction counter-screen | Diaphorase/resazurin coupled assay, resorufin fluorescence, 16 min; stronger effect = higher value; 1 = vehicle wells, 0 = NADH-free wells | activation factor at 20 µM | 190,000 compounds, 0.005% hits | AID 1229;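 active = diaphorase activity raised at least twofold by the compound at 20 µM; inactive = activation factor below 2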
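Material: Purified diaphorase enzyme from Clostridium kluyveri | Buffer or medium: 50 mM HEPES pH 7.4 with 4.542 mM MgCl2, 0.005% Tween 20 | Times: 16 min enzyme reaction, ambient temperature | Signal: Red resorufin fluorescence at 544/590 nm excitation/emission | Measure: Increased resorufin signal from activators or reducing compounds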
Diaph inh CS = inhibits diaphorase or chemically oxidizes, flagging diaphorase assay artifacts; 190,000 compounds, 0.69% hits; diaphorase resazurin-to-resorufin fluorescence, NADH, 16 min; bacterial (C. kluyveri) enzyme, not human; inhibition, % at 20 µM;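 active = primary screen inhibition at 20 µM above a set limit, cut at about 50% in these data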;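 also: plate controls were DMSO with full reaction for no effect and wells lacking NADH for full effect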
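Assay system: diaphorase enzyme from Clostridium kluyveri. Quantity: enzyme working solution with 0.14 U/mL diaphorase. Schedule: reaction incubation of 16 min at room temperature. Technique: resorufin fluorescence, excitation 544 nm, emission 590 nm. Controls: No-NADH positive control and DMSO neutral control.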
G6PDH counter = inhibits Leuconostoc G6PDH, flagging false hits in G6PDH-based assays. Purified L. mesenteroides G6PDH, diaphorase/resazurin coupled fluorescence, 45 min. inhibition, % at 5 µM. 200,000 compounds, 0.12% hits. AID 1020; in the data active = inhibition above about 50%
PfG6PD inh = PfG6PD (Plasmodium falciparum) enzyme inhibition | PfGluPho enzyme, NADPH resazurin-diaphorase fluorescence | 350,000 compounds, 0.78% hits | inhibition, % at 20 µM;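 active = inhibition reaching at least a set limit at 20 µM in the primary screen, cut at about 59% in these data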;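 also: 0% = DMSO wells with substrate and 100% = DMSO wells lacking glucose-6-phosphate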
HKDC1 inhibitor = inhibitors of human hexokinase HKDC1; Q2TB90; recombinant HKDC1, G6PDH/diaphorase resazurin coupled fluorescence; inhibition, % at 20 µM; 340,000 compounds, 0.16% hits;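 active = inhibition above about 35% when tested at 20 µM, limit read from the data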;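 also: plate controls were DMSO wells with enzyme for no effect and DMSO wells lacking enzyme for full effect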
Target sequence (Q2TB90 whole entry, looked up): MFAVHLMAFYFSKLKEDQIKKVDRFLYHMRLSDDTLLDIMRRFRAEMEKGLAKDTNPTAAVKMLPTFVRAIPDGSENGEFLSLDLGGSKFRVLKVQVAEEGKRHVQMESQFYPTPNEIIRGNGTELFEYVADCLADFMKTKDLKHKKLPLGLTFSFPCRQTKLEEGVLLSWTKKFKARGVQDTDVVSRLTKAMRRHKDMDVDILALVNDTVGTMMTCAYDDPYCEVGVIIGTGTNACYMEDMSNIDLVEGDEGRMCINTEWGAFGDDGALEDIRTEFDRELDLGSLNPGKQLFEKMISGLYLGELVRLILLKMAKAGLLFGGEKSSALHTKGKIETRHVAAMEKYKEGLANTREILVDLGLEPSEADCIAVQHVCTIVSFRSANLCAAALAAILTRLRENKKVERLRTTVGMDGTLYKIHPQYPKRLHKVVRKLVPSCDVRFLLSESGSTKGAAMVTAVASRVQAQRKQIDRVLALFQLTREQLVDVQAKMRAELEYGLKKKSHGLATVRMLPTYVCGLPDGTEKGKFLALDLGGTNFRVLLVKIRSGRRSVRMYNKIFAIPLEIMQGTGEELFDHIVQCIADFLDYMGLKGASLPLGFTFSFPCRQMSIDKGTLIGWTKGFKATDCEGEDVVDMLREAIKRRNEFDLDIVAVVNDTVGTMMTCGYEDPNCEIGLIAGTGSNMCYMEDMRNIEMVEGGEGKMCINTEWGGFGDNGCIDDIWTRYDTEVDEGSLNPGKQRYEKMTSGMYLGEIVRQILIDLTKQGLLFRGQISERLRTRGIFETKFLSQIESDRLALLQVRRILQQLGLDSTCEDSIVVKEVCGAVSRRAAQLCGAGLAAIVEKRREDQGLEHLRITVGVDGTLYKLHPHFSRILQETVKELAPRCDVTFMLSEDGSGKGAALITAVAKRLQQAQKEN
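Test system: recombinant HKDC1 (HK5) hexokinase enzyme, produced in-house; Amount: enzyme 5 µg/mL final; Buffer or medium: Tris pH 8.0 buffer with MgCl2, Tween-20, BSA, BME; Reagent: glucose and ATP substrates; Doses: 20 µM test compound, 1% DMSO; Incubation: 90 min reaction incubation at room temperature, dark; Detection: resorufin fluorescence at 613 nm.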
PfGluPho conf = confirmation of Plasmodium falciparum G6PD inhibitors; shares compounds with PfG6PD inh; 2,400 compounds, 34% hits; AID 504753; inhibition, % at 20 µM; recombinant PfGluPho, NADPH-diaphorase-resazurin fluorescence;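 active = inhibition of at least 50% at 20 µM in any single replicate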;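 also: 0% = DMSO with substrate and 100% = DMSO lacking glucose-6-phosphate substrate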
Diaph ctr 10uM = inhibits diaphorase or oxidizes, flagging false PfG6PD hits. 820 compounds, 39% hits. AID 504862. diaphorase-coupled resazurin reduction, fluorescence, NADPH 10 uM. shares compounds with PfG6PD inh. inhibition, % at 20 µM;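 active = average inhibition reaching 50% or more with the compound at 20 µM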;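 also: resorufin red fluorescence formed as diaphorase reduces resazurin using NADPH; 0% = DMSO with enzyme and 100% = DMSO without enzyme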
Diaph ctr 30uM = inhibits diaphorase or oxidizes, flagging false PfG6PD hits; shares compounds with PfG6PD inh; Diaphorase/resazurin coupled assay, resorufin fluorescence, 30 uM NADPH; inhibition, % at 20 µM; 820 compounds, 29% hits;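 active = inhibition averaging 50% or more, tested at 20 µM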;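 also: 0% = DMSO with enzyme and 100% = DMSO wells lacking diaphorase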
* hit, by the source's call; / = no result given. An excerpt weighted towards active compounds, which were near 1.3% of everything screened.

SMILES	Diaphorase act	Diaph inh CS	G6PDH counter	PfG6PD inh	HKDC1 inhibitor	PfGluPho conf	others
COc1cc(/C=N/N2CCN(C3c4ccccc4-c4ccccc43)CC2)cc(OC)c1O	0.7	27	-11	76*	16	17
Cn1c2ccccc2c(=O)c2cc(C#Cc3ccc(N)cc3)ccc21	/	/	/	79*	-2	42
Cc1cc(C)c2c(-n3cccc3)c(NC(=O)OC(C)C)sc2n1	0.9	9	3	62*	-2	22
CCN(Cc1nc2ccccc2c(=O)[nH]1)C(=O)COc1ccccc1-c1ccccc1	/	/	/	-5	2	/
CCOc1ccc(/C=N/N2C(C)CCCC2C)cc1OC (stereo not drawn)	/	/	/	-17	-3	/
Cc1nnc(N/N=C\c2ccc(-c3cccc(C(=O)O)c3)o2)n1N	1	4	7	71*	3	52*	Diaph ctr 10uM=25;Diaph ctr 30uM=18
Cc1cccn2c(=O)c3cc(C#N)c(=NC(=O)c4ccccc4)n(Cc4ccco4)c3nc12	/	/	/	21	24	/
COc1ccccc1C(=O)Nc1ccc(OCC(=O)N2CC(C)CC(C)C2)cc1 (stereo not drawn)	/	/	/	-4	7	/
COc1cc2c(cc1[N+](=O)[O-])-c1ccc([N+](=O)[O-])cc1C2=NNC(N)=S	/	/	/	73*	/	22
O=[N+]([O-])c1ccccc1/C=N/n1c(-c2cccnc2)n[nH]c1=S	0.6	41	-3	37	-3	/
Nc1ccc(Oc2ncccn2)cc1	/	/	/	66*	21	26
CCOC(=O)c1cnc(-c2ccccc2)nc1Oc1ccc(Cl)cc1	1	1	9	-4	-8	/
COc1cc2ccccc2cc1C(=O)OCc1nc2ccsc2c(=O)[nH]1	/	/	/	4	-6	/
O=C(NC1CC1(c1ccccc1)c1ccccc1)c1ccccc1 (stereo not drawn)	/	/	/	77*	3	36
O=C(Nc1cc(S(=O)(=O)N2CCOCC2)ccc1N1CCCCC1)c1ccccc1Br	/	/	/	68*	-8	-7
COC1=C(N)C(=O)c2nc(C)ccc2C1=O	/	/	/	109*	32	93*	Diaph ctr 10uM=49;Diaph ctr 30uM=57*
CC(C)=CCOc1c2ccoc2cc2oc(=O)ccc12	0.8	21	15	72*	2	31
COC(=O)CCCC1=CC2=CC(=O)C(C)(OC(=O)c3cccs3)C(=O)C2=CN1CCCOC(C)C (stereo not drawn)	/	/	/	62*	22	20
CC(=O)Nc1ccc(NC(=O)C(C)OC(=O)c2ccccc2NS(=O)(=O)c2cccs2)cc1 (stereo not drawn)	/	/	/	52	-1	/
Cc1nc2oc3c(NCC4CCCO4)ncnc3c2c2c1COC(C)(C)C2 (stereo not drawn)	0.8	18	8	13	18	/
Nc1c(C(=O)NCc2ccco2)sc2nc(N3CCOCC3)c3c(c12)CCCC3	0.8	20	2	66*	9	-1
O=C(O)c1cccc(NC(=S)N/N=C/c2ccccn2)c1	0.9	13	3	68*	-33	44
NS(=O)(=O)c1ccc(Nc2nc(-c3ccc(O)cc3O)cs2)cc1	0.8	23	20	69*	-9	-2
COc1ccc(CC2=CC(=O)c3ccccc3C2=O)cc1	/	/	/	85*	29	9
CCc1ccc(C2C(C#N)=C(N)SC(N)=C2C#N)s1	0.9	15	20	16	13	/
SMILES	Diaphorase act	Diaph inh CS	G6PDH counter	PfG6PD inh	HKDC1 inhibitor	PfGluPho conf	others
C#CCOCCOCCOCCNc1nc(N2CCN(C(=O)CCCCCCCCCCNC(=O)[C@H](CCCCN)n3cc(CCO)nn3)CC2)nc(N2CCN(C(=O)CCCCCCCCCCNC(=O)[C@H](CCCCN)n3cc(CCO)nn3)CC2)n1	/	/	/	68*	-10	23
O=C(CSc1nnc(COc2ccccc2)o1)N1CCCCC1	/	/	/	13	-3	/
O=C(Cc1ccccc1)Nc1ccc2c(c1)OC1(CCCC1)O2	/	/	/	11	1	/
Cc1ccc2nc3c(cc(S(=O)(=O)c4ccccc4)c(=N)n3C3CCCC3)c(=O)n2c1	/	/	/	69*	2	34
O=C(Nc1ccc(N2CCOCC2)c(Cl)c1)c1ccc(Br)o1	0.8	18	22	82*	3	37
O=C(CCl)NCCN1C(=O)S/C(=C\c2cccnc2)C1=O	1.1	-15	-2	72*	1	66*	Diaph ctr 10uM=-29;Diaph ctr 30uM=-9
Cc1ccccc1-c1ccc(C(=O)NCc2ccccc2)o1	0.9	13	4	3	-2	/
Cc1ncc([N+](=O)[O-])n1S(=O)(=O)c1ccc2c(c1)OCCO2	/	/	/	-30	-5	/
CC(C)=CCOc1c2ccoc2c(OCC=C(C)C)c2oc(=O)ccc12	/	/	/	128*	16	71*	Diaph ctr 10uM=63*;Diaph ctr 30uM=59*
O=C1NCCCc2c1oc1ccc(O)cc21	1.1	-14	10	0	-4	/
Cc1onc(-c2ccccc2)c1C(=O)N/N=C/c1cc(Br)c(Br)o1	0.9	10	1	64*	3	28
O=C(CN1CCN(c2ccc(O)cc2)CC1)Nc1ccccc1C(=O)NCCc1ccccc1	/	/	/	70*	5	34
Cc1cc(NC(=O)CSc2nc(-c3cccs3)nc3ccccc23)no1	/	/	/	1	3	/
N#Cc1c(/N=C/C=C/c2ccccc2)sc2c1CCCC2	1	5	13	60*	-7	16
Nc1nonc1-n1nnc(C(=O)N/N=C/c2cccnc2)c1-c1ccccc1	/	/	/	9	-3	/
COc1ccc(N2CSC3=C(C#N)C(c4cccc(OC)c4OC)CC(=O)N3C2)cc1 (stereo not drawn)	0.6	45	33	89*	15	37
Cc1cc(C)n2nc(C(=O)OCC(=O)Nc3cc(S(=O)(=O)N4CCOCC4)ccc3Cl)nc2n1	/	/	/	-7	0	/
Cc1ccc(C)c(C(=O)COC(=O)c2n[nH]c3ccccc23)c1	/	/	/	27	-1	/
